According to ChEMBL document CHEMBL2069254, “Synthesis and one-electron reduction characteristics of radiation-activated prodrugs possessing two 5-fluorodeoxyuridine units” (Bioorg Med Chem, 2012):
The source made the active and inactive calls. The calls are words filed in the database; no cut-off is given here.

Key:
[1] = Radiation stability assessed as compound decomposition at 100 uM after exposing to 6.0 Gy/min X-ray irradiation aqueous solution containing 2-methyl-2-propanol under hypoxic conditions by HPLC; format: physicochemical; details: buffer
[2] = Radiation stability assessed as 5-fluorodeoxyuridine formation at 100 uM after exposing to 6.0 Gy/min X-ray irradiation aqueous solution containing 2-methyl-2-propanol under hypoxic conditions by HPLC; format: physicochemical; details: buffer
[3] = Radiation stability assessed as compound decomposition at 100 uM after exposing to 6.0 Gy/min X-ray irradiation aqueous solution containing 2-methyl-2-propanol under aerobic conditions by HPLC; format: physicochemical; details: buffer
[4] = Radiation stability assessed as 5-fluorodeoxyuridine formation at 100 uM after exposing to 6.0 Gy/min X-ray irradiation aqueous solution containing 2-methyl-2-propanol under aerobic conditions by HPLC; format: physicochemical; details: buffer
[5] = test system: A549; assay: Cytotoxicity against human A549 cells after 72 hrs by microplate reader method; format: functional, cell-based; details: A549, 72 h
How it was run: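 A549 cells grown in DMEM with 10% FBS and 1% streptomycin/penicillin, seeded at 1500 cells/well, cultured 24 h at 37 °C in 5% CO2/95% air. Exposed to a concentration series under aerobic conditions for 72 h. Viability read by WST-8 (CCK-8) after 30 min at 37 °C; IC50 estimated from viability curves.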

[6] = test system: A549; assay: Cytotoxicity against human A549 cells incubated with 125 uM compound for 12 hrs followed by pre-irradiated 30 to 6 Gy/min X-ray irradiation measured after 72 hrs under hypoxic conditions by microplate reader method; format: functional, cell-based
How it was run: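 A549 cells seeded at 1500 cells/well and held 6 h at 37 °C under hypoxia (<0.3% O2). Compound added, then 12 h hypoxic incubation at 37 °C. Plates kept hypoxic and X-irradiated at 6 Gy, then incubated 72 h aerobically. Viability read by WST-8 (CCK-8). Mean ± S.D., n = 9.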

[7] = test system: A549; assay: Cytotoxicity against human A549 cells exposed to 1 uM compound pre-irradiated 30 to 120 Gy/min X-ray irradiation measured after 72 hrs under aerobic conditions by microplate reader method; format: functional, cell-based
How it was run: (§1)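 Compound dissolved in DMEM and X-irradiated (6.0 Gy/min) in a sealed glass ampoule at ambient temperature, under hypoxic or aerobic conditions. A549 cells were seeded at 1500 cells/well and grown 24 h at 37 °C aerobically, then incubated with the irradiated solution aerobically for 72 h. Viability read by WST-8 (CCK-8). Mean ± S.D., n = 6.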

[8] = test system: A549; assay: Cytotoxicity against human A549 cells exposed to 1 uM compound pre-irradiated 30 to 120 Gy/min X-ray irradiation measured after 72 hrs under hypoxic conditions by microplate reader method; format: functional, cell-based; how it was run: as §1

SMILES | Drug degradation [1] | Drug metabolism [2] | Drug degradation [3] | Drug metabolism [4] | IC50 [5] | Activity [6] | Activity [7] | Activity [8]
CC(C(=O)C(C)n1c(=O)c(F)cn([C@H]2C[C@H](O)[C@@H](CO)O2)c1=O)n1c(=O)c(F)cn([C@H]2C[C@H](O)[C@@H](CO)O2)c1=O (stereo not given in full) | 291 nmol/J | 115.3 nmol/J | 177.2 nmol/J | 26.2 nmol/J | 1040 nM | – | – | –
O=c1[nH]c(=O)n([C@H]2C[C@H](O)[C@@H](CO)O2)cc1F [FLOXURIDINE] | – | – | – | – | 12.4 nM | – | – | –
CC(=O)Cn1c(=O)c(F)cn([C@H]2C[C@H](O)[C@@H](CO)O2)c1=O | 312.5 nmol/J | 50.9 nmol/J | – | – | – | – | – | –

Second part, led by results:

Drug degradation [1] | Drug metabolism [2] | Drug degradation [3] | Drug metabolism [4] | SMILES | IC50 [5] | Activity [6] | Activity [7] | Activity [8]
148.8 nmol/J | < 1 nmol/J | 140.3 nmol/J | 1.4 nmol/J | O=c1c(F)cn([C@H]2C[C@H](O)[C@@H](CO)O2)c(=O)n1CCCn1c(=O)c(F)cn([C@H]2C[C@H](O)[C@@H](CO)O2)c1=O | – | – | – | –
319.1 nmol/J | 125.9 nmol/J | 173.6 nmol/J | 14.5 nmol/J | O=C(Cn1c(=O)c(F)cn([C@H]2C[C@H](O)[C@@H](CO)O2)c1=O)Cn1c(=O)c(F)cn([C@H]2C[C@H](O)[C@@H](CO)O2)c1=O | 4660 nM | inactive | inactive | Active
